Measured values: ChEMBL document CHEMBL4130534, “Genomics-Driven Discovery of Chlorinated Cyclic Hexapeptides Ulleungmycins A and B from a Streptomyces Species” (2017)
Values after ≈ are worked out from the molar mass of the structure shown. Square brackets hold non-standard residues; d marks the D form. Peptide text beside a SMILES is read from it. Trp(5-Cl) = N[C@@H](Cc1c[nH]c2ccc(Cl)cc12)C(=O)O; dAsn(3R-OH) = NC(=O)[C@H](O)[C@@H](N)C(=O)O; aIle = CC[C@@H](C)[C@H](N)C(=O)O; Orn = NCCC[C@H](N)C(=O)O

Key:
Assay type in all cases: functional
[1] = test system: Staphylococcus aureus; assay: Antibacterial activity against Staphylococcus aureus RN4220 after 24 hrs by broth microdilution method; conditions: RN4220, 24 h
Procedure, shortened: (§1)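 Broth microdilution in Mueller−Hinton broth. Strains grown to mid-log phase in the same medium and diluted 1000-fold, then inoculated at 10^5 cells/mL. Compounds dissolved in DMSO (final ≤0.05%) and tested as serial 2-fold dilutions; 0.05% DMSO as vehicle control. Incubated 24 h at 37 °C with growth read as absorbance at 650 nm. MIC taken as the lowest concentration completely inhibiting growth, in triplicate.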

[2] = test system: Staphylococcus aureus; assay: Antibacterial activity against methicillin-resistant Staphylococcus aureus CCARM 3167 after 24 hrs by broth microdilution method; conditions: CCARM 3167, 24 h; procedure, shortened: as §1
[3] = test system: Staphylococcus aureus; assay: Antibacterial activity against quinolone-resistant Staphylococcus aureus CCARM 3505 after 24 hrs by broth microdilution method; conditions: CCARM 3505, 24 h; procedure, shortened: as §1
[4] = test system: Bacillus subtilis; assay: Antibacterial activity against Bacillus subtilis KCTC 1021 after 24 hrs by broth microdilution method; conditions: KCTC 1021, 24 h
Procedure, shortened: (§2)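 Broth microdilution in Mueller–Hinton broth. Strains grown to mid-log phase and diluted 1000-fold in the same medium. Cells at 10^5/mL, 0.2 mL/well. Test samples prepared in DMSO (final ≤0.05%), with 0.05% DMSO as vehicle control. Serial 2-fold dilutions, 24 h at 37 °C. Growth read as absorbance at 650 nm. MIC is the lowest concentration giving complete growth inhibition, done in triplicate.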

[5] = test system: Streptococcus pneumoniae; assay: Antibacterial activity against Streptococcus pneumoniae KCTC 5412 after 24 hrs by broth microdilution method; conditions: KCTC 5412, 24 h
Procedure, shortened: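 Broth microdilution with cells grown in Todd–Hewitt medium instead of Mueller–Hinton broth. Cells at 10^5/mL, 0.2 mL/well. Test samples prepared in DMSO (final ≤0.05%), with 0.05% DMSO as vehicle control. Serial 2-fold dilutions, 24 h at 37 °C. Growth read as absorbance at 650 nm. MIC is the lowest concentration giving complete growth inhibition, done in triplicate.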

[6] = test system: Enterococcus faecalis; assay: Antibacterial activity against Enterococcus faecalis KCTC 5191 after 24 hrs by broth microdilution method; conditions: KCTC 5191, 24 h; procedure, shortened: as §2
[7] = test system: Escherichia coli; assay: Antibacterial activity against Escherichia coli CCARM 1356 after 24 hrs by broth microdilution method; conditions: CCARM 1356, 24 h; procedure, shortened: as §2
[8] = test system: Pseudomonas aeruginosa; assay: Antibacterial activity against Pseudomonas aeruginosa KCTC 2004 after 24 hrs by broth microdilution method; conditions: KCTC 2004, 24 h; procedure, shortened: as §2

Compound	MIC [1] [µg/mL]	MIC [2] [µg/mL]	MIC [3] [µg/mL]	MIC [4] [µg/mL]	MIC [5] [µg/mL]	MIC [6] [µg/mL]	MIC [7] [µg/mL]	MIC [8] [µg/mL]
CC[C@@H](C)[C@@H]1NC(=O)[C@@H](CCC(C)C)NC(=O)[C@@H](C(C)C)NC(=O)[C@H](Cc2c[nH]c3ccc(Cl)cc23)NC(=O)[C@@H]([C@@H](O)C(N)=O)NC(=O)[C@H](CCCN)NC1=O	16 (≈ 19.9 µM)	16 (≈ 19.9 µM)	8 (≈ 9.95 µM)	8 (≈ 9.95 µM)	16 (≈ 19.9 µM)	8 (≈ 9.95 µM)	128 (≈ 159 µM)	128 (≈ 159 µM)
CC[C@@H](C)[C@@H]1NC(=O)[C@@H](CC(C)C)NC(=O)[C@@H](C(C)C)NC(=O)[C@H](Cc2c[nH]c3ccc(Cl)cc23)NC(=O)[C@@H]([C@@H](O)C(N)=O)NC(=O)[C@H](CCCN)NC1=O (cyclo([Orn][dAsn(3R-OH)][Trp(5-Cl)][dV][dL][aIle]))	16 (≈ 20.2 µM)	32 (≈ 40.5 µM)	16 (≈ 20.2 µM)	8 (≈ 10.1 µM)	8 (≈ 10.1 µM)	8 (≈ 10.1 µM)	64 (≈ 81 µM)	128 (≈ 162 µM)
O=C(O)c1cn(C2CC2)c2cc(N3CCNCC3)c(F)cc2c1=O [CIPROFLOXACIN]		4 (≈ 12.1 µM)	32 (≈ 96.6 µM)	0.015 (≈ 0.0453 µM)		1 (≈ 3.02 µM)	64 (≈ 193 µM)	
